Calls of active or inactive are those of the source. The calls are words filed in the database; no cut-off is given here.
Experiments:
[1] = system: A549; assay: Cytotoxicity against human A549 cells after 48 hrs by MTT assay; format: functional, cell-based; conditions: A549, 48 h
How it was run: (§1)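 Cells in RPMI-1640 with 10% heat-inactivated calf serum, penicillin/streptomycin, 5% CO2, 37 °C. Seeded at 5×10³ per well and exposed to six concentrations of 0.01–1000 for 48 h. Then 0.5% MTT for 4 h at 37 °C, formazan dissolved in DMSO, absorbance read at 570 nm. Inhibition calculated as (1 − treated/control absorbance)×100. IC50 is the concentration giving 50% inhibition; mean ± SD of three observations.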

[2] = system: HT-29; assay: Cytotoxicity against human HT-29 cells after 48 hrs by MTT assay; format: functional, cell-based; conditions: HT-29, 48 h; how it was run: as §1
[3] = system: SK-OV-3; assay: Cytotoxicity against human SKOV3 cells after 48 hrs by MTT assay; format: functional, cell-based; conditions: SK-OV-3, 48 h; how it was run: as §1
[4] = system: BGC-823; assay: Cytotoxicity against human BGC823 cells after 48 hrs by MTT assay; format: functional, cell-based; conditions: BGC-823, 48 h; how it was run: as §1
[5] = system: Bel-7402; assay: Cytotoxicity against human Bel7402 cells after 48 hrs by MTT assay; format: functional, cell-based; conditions: Bel-7402, 48 h; how it was run: as §1
[6] = system: HepG2; assay: Induction of apoptosis in human HepG2 cells assessed as morphological changes at 1 uM after 20 hrs using DAPI staining by fluorescence microscopy; format: functional, cell-based
How it was run: (§2)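 Mid-log HepG2 cultures in RPMI-1640 treated for 20 h, then morphology checked by inverted light microscopy. Floating and attached cells collected with EDTA/trypsin, fixed in ice-cold 4% paraformaldehyde for 20 min, and permeabilized with 0.3% Triton X-100. Stained with DAPI and viewed by fluorescence microscopy at 340 nm excitation.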

[7] = system: HepG2; assay: Induction of apoptosis in human HepG2 cells assessed as ratio of Bcl-2 to Bax protein expression at 2 uM after 20 hrs by SDS-PAGE; format: functional
How it was run: (§3)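 HepG2 cells treated for 20 h, then lysed in Tris-Cl pH 6.8 buffer with 4% SDS, 20% glycerol, 200 mM β-mercaptoethanol, PMSF and aprotinin. Protein measured by Bradford at 595 nm and resolved on 10% SDS-PAGE, then transferred to PVDF membrane. Probed overnight at 4 °C with anti-Bcl-2, anti-Bax and anti-actin primaries, then 1 h with IRDye800 secondaries. Bcl-2/Bax ratio derived from band quantitation.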

[8] = system: HepG2; assay: Induction of apoptosis in human HepG2 cells assessed as morphological changes at 3 uM after 20 hrs using DAPI staining by fluorescence microscopy; format: functional, cell-based; how it was run: as §2
[9] = system: HepG2; assay: Induction of apoptosis in human HepG2 cells assessed as ratio of Bcl-2 to Bax protein expression at 6 uM after 20 hrs by SDS-PAGE; format: functional; how it was run: as §3
[10] = system: HepG2; assay: Induction of early apoptosis in human HepG2 cells assessed as presence of congregated chromatin and nucleolus pyknosis at 1 uM after 18 hrs using AOEB staining by fluorescence microscopy; format: functional, cell-based
How it was run: (§4)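 HepG2 cells treated for 18 h, fixed in 4% paraformaldehyde for 20 min, and permeabilized in 0.1% Triton for 20 min. Stained with acridine orange/ethidium bromide in PBS for 5 min. Viewed by fluorescence microscopy at 490 nm excitation. Green AO with condensed chromatin scored as early apoptotic; uniform red EB scored as dead.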

[11] = system: HepG2; assay: Induction of apoptosis in human HepG2 cells assessed late apoptotic cells at 2 uM after 20 hrs using FITC-conjugated annexin V and propidium iodide staining by FACS analysis; format: functional
How it was run: (§5)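 HepG2 cells in flasks treated for 20 h, then 1×10⁶ cells harvested, washed and resuspended in PBS. Stained with FITC-Annexin V and PI kit per kit instructions and analysed by flow cytometry. Quadrants: Annexin−/PI− viable, Annexin+/PI− early apoptotic, upper right necrotic/late apoptotic.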

[12] = system: HepG2; assay: Induction of apoptosis in human HepG2 cells assessed viable cells at 2 uM after 20 hrs using FITC-conjugated annexin V and propidium iodide staining by FACS analysis; format: functional; how it was run: as §5
[13] = system: HepG2; assay: Induction of apoptosis in human HepG2 cells assessed as morphological changes at 2 uM after 20 hrs using DAPI staining by fluorescence microscopy; format: functional, cell-based; how it was run: as §2
[14] = system: HepG2; assay: Induction of apoptosis in human HepG2 cells assessed nonviable necrotic cells at 6 uM after 20 hrs using FITC-conjugated annexin V and propidium iodide staining by FACS analysis; format: functional; how it was run: as §5
[15] = system: HepG2; assay: Induction of apoptosis in human HepG2 cells assessed as ratio of Bcl-2 to Bax protein expression at 1 uM after 20 hrs by SDS-PAGE; format: functional; how it was run: as §3
[16] = system: HepG2; assay: Induction of apoptosis in human HepG2 cells assessed as decrease in Bcl-2 protein expression at 1 uM after 20 hrs by SDS-PAGE; format: functional, cell-based; how it was run: as §3
[17] = system: HepG2; assay: Induction of apoptosis in human HepG2 cells assessed viable cells at 6 uM after 20 hrs using FITC-conjugated annexin V and propidium iodide staining by FACS analysis; format: functional; how it was run: as §5
[18] = system: HepG2; assay: Induction of apoptosis in human HepG2 cells assessed early apoptotic cells at 6 uM after 20 hrs using FITC-conjugated annexin V and propidium iodide staining by FACS analysis; format: functional; how it was run: as §5
[19] = system: HepG2; assay: Induction of apoptosis in human HepG2 cells assessed as inhibition of cell viability after 24 hrs by MTT assay; format: functional, cell-based
How it was run: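 Medium then removed and MTT added; after 4 h the supernatant was discarded and DMSO added. Absorbance read at 570 nm. Mean ± SD, n = 3; IC50 calculated from the concentration–response.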

[20] = system: HepG2; assay: Induction of apoptosis in human HepG2 cells assessed late apoptotic cells at 1 uM after 20 hrs using FITC-conjugated annexin V and propidium iodide staining by FACS analysis; format: functional; how it was run: as §5
[21] = system: HepG2; assay: Induction of apoptosis in human HepG2 cells assessed nonviable necrotic cells at 1 uM after 20 hrs using FITC-conjugated annexin V and propidium iodide staining by FACS analysis; format: functional; how it was run: as §5
[22] = system: HepG2; assay: Induction of apoptosis in human HepG2 cells assessed early apoptotic cells at 2 uM after 20 hrs using FITC-conjugated annexin V and propidium iodide staining by FACS analysis; format: functional; how it was run: as §5
[23] = system: HepG2; assay: Induction of early apoptosis in human HepG2 cells assessed as presence of congregated chromatin and nucleolus pyknosis at 2 uM after 18 hrs using AOEB staining by fluorescence microscopy; format: functional, cell-based; how it was run: as §4
[24] = system: HepG2; assay: Induction of apoptosis in human HepG2 cells assessed viable cells at 1 uM after 20 hrs using FITC-conjugated annexin V and propidium iodide staining by FACS analysis; format: functional; how it was run: as §5
[25] = system: HepG2; assay: Induction of apoptosis in human HepG2 cells assessed late apoptotic cells at 6 uM after 20 hrs using FITC-conjugated annexin V and propidium iodide staining by FACS analysis; format: functional; how it was run: as §5
[26] = system: HepG2; assay: Induction of apoptosis in human HepG2 cells assessed early apoptotic cells at 1 uM after 20 hrs using FITC-conjugated annexin V and propidium iodide staining by FACS analysis; format: functional; how it was run: as §5
[27] = system: HepG2; assay: Induction of early apoptosis in human HepG2 cells assessed as presence of congregated chromatin and nucleolus pyknosis at 3 uM after 18 hrs using AOEB staining by fluorescence microscopy; format: functional, cell-based; how it was run: as §4
[28] = system: HepG2; assay: Induction of apoptosis in human HepG2 cells assessed as decrease in Bcl-2 protein expression at 2 uM after 20 hrs by SDS-PAGE; format: functional, cell-based; how it was run: as §3
[29] = system: HepG2; assay: Induction of apoptosis in human HepG2 cells assessed as decrease in Bcl-2 protein expression at 6 uM after 20 hrs by SDS-PAGE; format: functional, cell-based; how it was run: as §3
[30] = system: HepG2; assay: Induction of apoptosis in human HepG2 cells assessed nonviable necrotic cells at 2 uM after 20 hrs using FITC-conjugated annexin V and propidium iodide staining by FACS analysis; format: functional; how it was run: as §5

## C/C(=C/C[C@@]12OC(C)(C)[C@@H]3C[C@@H](C=C4C(=O)c5c(O)c6c(c(C/C=C(\C)CO)c5O[C@]431)O[C@](C)(CC/C=C(\C)C=O)C=C6)C2=O)C(=O)O
[1]
  IC50: 20.5 µM
[2]
  IC50: 2.08 µM
[3]
  IC50: 1.84 µM
[4]
  IC50: 6.75 µM
[5]
  IC50: 15 µM

## COC(=O)/C(C)=C\C[C@@]12OC(C)(C)[C@@H]3C[C@@H](C=C4C(=O)c5c(OC)c6c(c(CC=C(C)C)c5O[C@]431)O[C@](C)(CCC1OC1(C)C)C=C6)C2=O (stereo partly specified)
[1]
  IC50: 1.48 µM
[2]
  IC50: 2.19 µM
[3]
  IC50: 0.64 µM
[4]
  IC50: 0.75 µM
[5]
  IC50: 1.4 µM

## COC(=O)/C(C)=C\C[C@@]12OC(C)(C)[C@@H]3C[C@@H](C=C4C(=O)c5c(OC)c6c(c(CC=C(C)C)c5O[C@]431)O[C@](C)(CC/C=C(\C)COC(C)=O)C=C6)C2=O
[1]
  IC50: 5.25 µM
[2]
  IC50: 2.41 µM
[3]
  IC50: 15.8 µM
[4]
  IC50: 1.42 µM
[5]
  IC50: 3.6 µM

## CC(C)=CCC[C@]1(C)C=Cc2c(O)c3c(c(CC=C(C)C)c2O1)O[C@]12[C@H]4C[C@H](C(=O)[C@]1(C/C=C(/C)C(=O)O)OC4(C)C)C(O)C2(O)C3=O (stereo partly specified)
[1]
  IC50: 74.2 µM
[2]
  IC50: 34.7 µM
[3]
  IC50: 6 µM
[4]
  IC50: 29.9 µM
[5]
  IC50: 33.1 µM

## COC(=O)/C(C)=C\C[C@@]12OC(C)(C)[C@@H]3C[C@@H](C=C4C(=O)c5c(OC)c6c(c(CC=C(C)C)c5O[C@]431)O[C@](C)(CC[C@H](O)C(C)(C)O)C=C6)C2=O
[1]
  IC50: 5.86 µM
[2]
  IC50: 3.75 µM
[3]
  IC50: 3.23 µM
[4]
  IC50: 3.46 µM
[5]
  IC50: 3.65 µM

## COC(=O)/C(C)=C\C[C@@]12OC(C)(C)[C@@H]3C[C@@H](C=C4C(=O)c5c(OC)c6c(c(CC=C(C)C)c5O[C@]431)O[C@](C)(CC[C@@H](O)C(C)(C)O)C=C6)C2=O
[1]
  IC50: > 100 µM
[2]
  IC50: > 100 µM
[3]
  IC50: > 100 µM
[4]
  IC50: > 100 µM
[5]
  IC50: > 100 µM

## COC(=O)/C(C)=C\C[C@@]12OC(C)(C)[C@@H]3C[C@@H](C=C4C(=O)c5c(OC)c6c(c(CC=C(C)C)c5O[C@]431)O[C@](C)(CC/C=C(\C)CO)C=C6)C2=O
[1]
  IC50: 4.38 µM
[6]
  Activity: Active
[7]
  Ratio: 0.478
[8]
  Activity: Active
[9]
  Ratio: 0.251
[10]
  Activity: Active
[11]
  Activity: 2.5%
[2]
  IC50: 0.89 µM
[12]
  Activity: 92.3%
[13]
  Activity: Active
[14]
  Activity: 0.9%
[15]
  Ratio: 0.476
[16]
  Activity: Active
[17]
  Activity: 72.7%
[3]
  IC50: 1.28 µM
[18]
  Activity: 12.9%
[19]
  Activity: Dose-dependent effect
[19]; HepG2, 24 h
  IC50: 2.35 µM
[4]
  IC50: 0.84 µM
[20]
  Activity: 3.5%
[21]
  Activity: 0.2%
[22]
  Activity: 5%
[23]
  Activity: Active
[24]
  Activity: 92.3%
[25]
  Activity: 13.5%
[26]
  Activity: 4%
[27]
  Activity: Active
[28]
  Activity: Active
[29]
  Activity: Active
[5]
  IC50: 0.96 µM
[30]
  Activity: 0.2%

## C/C(=C/C[C@@]12OC(C)(C)[C@@H]3C[C@@H](C=C4C(=O)c5c(O)c6c(c(CC7OC7(C)C)c5O[C@]431)O[C@](C)(CCC1OC1(C)C)C=C6)C2=O)C(=O)O (stereo partly specified)
[1]
  IC50: 1.56 µM
[2]
  IC50: 2.08 µM
[3]
  IC50: 0.76 µM
[4]
  IC50: 4.38 µM
[5]
  IC50: 3.73 µM

## COC(=O)/C(C)=C\C[C@@]12OC(C)(C)[C@@H]3C[C@@H](C=C4C(=O)c5c(OC)c6c(c(CC7OC7(C)C)c5O[C@]431)O[C@](C)(CCC1OC1(C)C)C=C6)C2=O (stereo partly specified)
[1]
  IC50: 3.61 µM
[2]
  IC50: 1.86 µM
[3]
  IC50: 1.8 µM
[4]
  IC50: 3.21 µM
[5]
  IC50: 1.66 µM

## CC(C)=CCC[C@]1(C)C=Cc2c(O)c3c(c(C/C=C(\C)CO)c2O1)O[C@]12C(=C[C@@H]4C[C@H]1C(C)(C)O[C@@]2(C/C=C(/C)C(=O)O)C4=O)C3=O
[1]
  IC50: 5.87 µM
[2]
  IC50: 2.66 µM
[3]
  IC50: 1.61 µM
[4]
  IC50: 4.89 µM
[5]
  IC50: 4.01 µM

## CC(C)=CCC[C@]1(C)C=Cc2c(O)c3c(c(CC=C(C)C)c2O1)O[C@]12C(=C[C@@H]4C[C@H]1C(C)(C)O[C@@]2(C/C=C(/C)C(=O)O)C4=O)C3=O [GAMBOGIC ACID]
[1]
  IC50: 5.81 µM
[2]
  IC50: 5.61 µM
[3]
  IC50: 3.06 µM
[4]
  IC50: 4.51 µM
[5]
  IC50: 3.31 µM
